Assay results: ChEMBL document CHEMBL2177071, “The effect of Pro(2) modifications on the structural and pharmacological properties of endomorphin-2” (J Med Chem, 2012)

What was measured:
[1] = target: T1, Mu-type opioid receptor (Rattus norvegicus, UniProt P33535); assay: Agonist activity at mu opioid receptor in Wistar rat brain membranes after 60 mins by [35S]GTPgammaS binding assay; format: functional, cell membranes, Membrane
[2] = target: T1, Mu-type opioid receptor; format: cell membranes, Wistar, Membrane
[3] = target: Delta-type opioid receptor (Rattus norvegicus, UniProt P33533); assay: (§1) Displacement of [3H][Ile5,6]deltorphin 2 from delta opioid receptor in Wistar rat brain membranes; format: cell membranes, Membrane
Chain of Delta-type opioid receptor (P33533 whole entry): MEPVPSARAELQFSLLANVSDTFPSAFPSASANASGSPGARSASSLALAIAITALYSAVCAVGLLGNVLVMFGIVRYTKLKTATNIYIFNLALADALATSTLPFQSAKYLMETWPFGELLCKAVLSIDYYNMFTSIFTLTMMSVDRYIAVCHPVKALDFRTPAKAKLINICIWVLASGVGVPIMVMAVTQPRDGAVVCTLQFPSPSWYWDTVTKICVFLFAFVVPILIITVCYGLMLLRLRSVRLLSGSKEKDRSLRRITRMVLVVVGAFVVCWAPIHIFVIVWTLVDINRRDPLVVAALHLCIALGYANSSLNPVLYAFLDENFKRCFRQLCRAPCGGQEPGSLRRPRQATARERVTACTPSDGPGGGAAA
Procedure, shortened: (§2)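 Competitive displacement in crude rat brain membrane preparation, with the test peptide at a range of concentrations. Ki is calculated from EC50 by Cheng–Prusoff, Ki = EC50/(1+[ligand]/Kd), using Kd values from the literature. Means ± SEM, n ≥ 3.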

[4] = target: Delta-type opioid receptor (Rattus norvegicus) (UniProt P33533); assay: as §1; format: cell membranes; details: Membrane; procedure, shortened: as §2
Chain of Delta-type opioid receptor (Rattus norvegicus) (P33533 whole entry): as above

[5] = Half life in Wistar rat brain homogenate; format: ADME, tissue-based
Procedure, shortened: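 Peptide incubated in crude rat brain membrane homogenate with a protein content of 4.7 mg/mL, and its disappearance followed over time. Half-life is calculated from pseudo-first-order kinetics. Means of at least three individual experiments ± SEM.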

T1 sequence (P33535 whole entry): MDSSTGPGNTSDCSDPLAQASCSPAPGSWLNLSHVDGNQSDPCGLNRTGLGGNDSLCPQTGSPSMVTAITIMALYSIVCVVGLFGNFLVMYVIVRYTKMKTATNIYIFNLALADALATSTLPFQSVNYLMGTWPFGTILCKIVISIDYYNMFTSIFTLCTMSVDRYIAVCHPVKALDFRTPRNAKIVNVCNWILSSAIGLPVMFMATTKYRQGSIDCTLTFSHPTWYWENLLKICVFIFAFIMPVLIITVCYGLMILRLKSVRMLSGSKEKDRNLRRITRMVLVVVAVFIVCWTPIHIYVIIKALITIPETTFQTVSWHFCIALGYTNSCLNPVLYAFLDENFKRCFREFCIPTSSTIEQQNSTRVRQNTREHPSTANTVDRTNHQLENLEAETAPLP

## NC(=O)[C@H](Cc1ccccc1)NC(=O)[C@H](Cc1ccccc1)NC(=O)[C@@H]1C[C@@H](O)CN1C(=O)[C@@H](N)Cc1ccc(O)cc1
[1]
  EC50: 66 nM
[2]
  Ki: 44 nM
[3]
  Ki: > 10000 nM
[4]
  Activity: Dose-dependent effect
[5]
  half-life: 17 min

## NC(=O)[C@H](Cc1ccccc1)NC(=O)[C@H](Cc1ccccc1)NC(=O)[C@@H]1CC=C[C@@H]1NC(=O)[C@@H](N)Cc1ccc(O)cc1
[3]
  Ki: > 10000 nM
[4]
  Activity: Dose-dependent effect

## NC(=O)[C@H](Cc1ccccc1)NC(=O)[C@H](Cc1ccccc1)NC(=O)[C@@H]1CC=CC[C@@H]1NC(=O)[C@@H](N)Cc1ccc(O)cc1
[3]
  Ki: > 10000 nM
[4]
  Activity: Dose-dependent effect

## NC(=O)[C@H](Cc1ccccc1)NC(=O)[C@H](Cc1ccccc1)NC(=O)C[C@@H]1CCCN1C(=O)[C@@H](N)Cc1ccc(O)cc1
[1]
  EC50: 845 nM
[2]
  Ki: 27 nM
[3]
  Ki: > 10000 nM
[4]
  Activity: Dose-dependent effect
[5]
  half-life: 34 min

## NC(=O)[C@H](Cc1ccccc1)NC(=O)[C@H](Cc1ccccc1)NC(=O)[C@H]1CC=CC[C@H]1NC(=O)[C@@H](N)Cc1ccc(O)cc1
[3]
  Ki: 1030 nM
[4]
  Activity: Dose-dependent effect
[5]
  half-life: > 1200 min

## NC(=O)[C@H](Cc1ccccc1)NC(=O)[C@H](Cc1ccccc1)NC(=O)[C@H]1CC=C[C@H]1NC(=O)[C@@H](N)Cc1ccc(O)cc1
[3]
  Ki: 9930 nM
[4]
  Activity: Dose-dependent effect
[5]
  half-life: > 1200 min

## NC(=O)[C@H](Cc1ccccc1)NC(=O)[C@H](Cc1ccccc1)NC(=O)[C@@H]1CCCN1C(=O)[C@@H](N)Cc1ccc(O)cc1 [ENDOMORPHIN 2]
[4]
  Activity: Dose-dependent effect
[5]
  half-life: 5.8 min
